This note sets out measurements from ChEMBL document CHEMBL1136868, “Synthesis of phenylisothiourea derivatives as inhibitors of NO production in LPS activated macrophages” (Bioorg Med Chem Lett, 2009).

Activity calls are given as the source filed them. No cut-off for these calls is given here. Some results are limits rather than exact numbers.

Series [1] relates to RAW264.7. Description: Antiinflammatory activity against LPS-stimulated mouse RAW264.7 cells assessed as inhibition of NO production at 50 uM after 20 hrs relative to control. In kind it is functional. To be noted: RAW264.7, 20 h. The gist of the method: (§1)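 RAW 264.7 cells plated at 1 × 10⁵ cells/mL in 10% FBS–DMEM and grown 24 h, then moved to 1% FBS medium. Cells were stimulated with LPS (1 µg/mL) with or without compound for 20 h. Nitrite accumulated in supernatant was read by Griess reagent (10 min, room temperature, A570). Inhibition is relative to LPS control, n = 3; IC50 given as mean ± SD of three experiments.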

In series [2] the test system is RAW264.7. In words: Antiinflammatory activity against LPS-stimulated mouse RAW264.7 cells assessed as inhibition of NO production at 20 uM after 20 hrs relative to control. In kind it is functional. To be noted: RAW264.7, 20 h. The gist of the method: as §1
In series [3] the test system is RAW264.7. In words: Cytotoxicity against mouse RAW264.7 cells. In kind it is cell-based.
For series [4], the system named is RAW264.7. Description: Inhibition of iNOS mRNA expression in LPS-stimulated mouse RAW264.7 cells at 10 uM after 6 hrs by RT-PCR. In kind it is functional, cell-based. The gist of the method: (§2)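 RAW 264.7 cells (1.8 × 10⁶ per 60 mm dish) were stimulated 6 h with LPS (1 µg/mL) with or without compound. Total RNA was extracted and 2 µg was reverse transcribed with random hexamers. PCR ran 25 cycles (94 °C, 55 °C, 72 °C, 30 s each), and products were resolved on 2% agarose. iNOS was normalized to β-actin; mean ± SD of three densitometric analyses.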

Series [5] has as its system RAW264.7. In words: Suppression of LPS-induced NF-kappaB p65 subunit translocation into nucleus in mouse RAW264.7 cells assessed as p65 protein level at 10 uM after 30 mins pretreated 30 mins before LPS challenge by Western blot. In kind it is functional, cell-based. The gist of the method: (§3)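 Macrophages were pretreated with compound for 30 min, then given LPS (1 µg/mL) for a further 30 min. Nuclear extracts were immunoblotted for p65, with levels normalized to PARP as the loading control.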
For orientation: In western blotting, separated proteins are transferred to a membrane and probed.

Series [6] concerns RAW264.7. In words: Inhibition of iNOS mRNA expression in LPS-stimulated mouse RAW264.7 cells at 5 uM after 6 hrs by RT-PCR. In kind it is functional, cell-based. An outline of the steps: as §2
Series [7] deals with RAW264.7. Description: Inhibition of iNOS protein expression in LPS-stimulated mouse RAW264.7 cells at 10 uM after 20 hrs by Western blot. In kind it is functional, cell-based. The gist of the method: (§4)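 RAW 264.7 cells were exposed to compound for 20 h during LPS (1 µg/mL) activation, then washed and lysed. 20 µg lysate protein was run on 8% SDS-PAGE, blotted to PVDF and probed for iNOS and actin. iNOS band density was normalized to actin; mean ± SD of three independent densitometric analyses.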

Series [8] deals with RAW264.7. Description: Inhibition of iNOS protein expression in LPS-stimulated mouse RAW264.7 cells at 5 uM after 20 hrs by Western blot. In kind it is functional. The following applies: RAW264.7, 20 h. An outline of the steps:
as §4

In series [9] the test system is RAW264.7. Description: Suppression of LPS-induced NF-kappaB p65 subunit translocation into nucleus in mouse RAW264.7 cells assessed as p65 protein level at 5 uM after 30 mins pretreated 30 mins before LPS challenge by Western blot. In kind it is functional, cell-based. An outline of the steps:
as §3

Series [10] concerns RAW264.7. Description: Antiinflammatory activity against LPS-stimulated mouse RAW264.7 cells assessed as inhibition of NO production after 20 hrs. In kind it is functional, cell-based. To be noted: RAW264.7, 20 h. An outline of the steps:
as §1

For series [11], the system named is RAW264.7. Description: Antiinflammatory activity against LPS-stimulated mouse RAW264.7 cells assessed as inhibition of NO production at 5 uM after 20 hrs relative to control. In kind it is functional. The following applies: RAW264.7, 20 h. An outline of the steps: as §1
Series [12] in a line: Peroxynitrite radical scavenging activity assessed as dihydrohodamine 123 product by cell free assay. The gist of the method: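 In a cell-free system, oxidation of dihydrorhodamine 123 by authentic peroxynitrite was monitored by fluorescence.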

As a reminder, the inhibition is the percentage by which the read-out fell short of the control. `CCCc1ccc(NC(=S)NCC)cc1`: the inhibition at 50 µM in the series on RAW264.7 [1] stood at 23%. The inhibition at 20 µM in the series on RAW264.7 [2] is less than 10%.
On the same counts, the results for `CS/C(N)=N\c1ccc(OCCn2c3ccccc3c3ccccc32)cc1` are 24% and 22%.
In the case of `COc1cc(/C=C/C(=O)CC(=O)/C=C/c2ccc(O)c(OC)c2)ccc1O` [CURCUMIN], the Activity entry with RAW264.7 [3] is recorded as “Non-toxic”. The inhibition result in the series on RAW264.7 [4] was “Active”. Also, the outcome in the series on RAW264.7 [5] was Active.
Consider `CCNC(=S)Nc1ccc(O)cc1`, for which, in the series on RAW264.7 [1], the inhibition at 50 µM is 20%. The inhibition at 20 µM in the series on RAW264.7 [2] was less than 10%.
In general, IC50 refers to the concentration needed to halve the response being measured. With `CCN/C(=N/c1ccc(OCCn2c3ccccc3c3ccccc32)cc1)SC(C)C`, in the series with RAW264.7 [3], the Activity entry is given as “Non-toxic”. Also, the inhibition entry in the series on RAW264.7 [6] is “Active”. Besides, in the series on RAW264.7 [7], the “iNOS protein expression inhibition” value was “Active”. Moreover, in the series on RAW264.7 [8], the inhibition at 5 µM stood at 79%. Further, the inhibition at 20 µM with RAW264.7 [2] was 48%. The result with RAW264.7 [9] and with RAW264.7 [5] was Active. For the same compound, the 50% inhibitory concentration (IC50) in the series with RAW264.7 [10] stood at 1.3 µM.
With `CCNC(=S)Nc1ccc(OCC)cc1`, the inhibition at 50 µM in the series on RAW264.7 [1] is 12%. The inhibition at 20 µM in the series with RAW264.7 [2] is less than 10%.
On to `CCN/C(=N/c1ccc(OCCn2c3ccccc3c3ccccc32)cc1)SC`, for which the Activity entry in the series with RAW264.7 [3] was “Non-toxic”. For the same compound, the “iNOS protein expression inhibition” value with RAW264.7 [7] was “Active”. The inhibition at 50 µM in the series on RAW264.7 [1] worked out at 100%. In the series on RAW264.7 [2], the inhibition at 20 µM was determined as 99%. For the same compound, in the series with RAW264.7 [10], the half-maximal inhibitory concentration (IC50) is 2.9 µM. For the same compound, the outcome with RAW264.7 [5] was Active.
As to `CCN/C(=N/c1ccc(OCCn2c3ccccc3c3ccccc32)cc1)SCc1ccc(C(=O)OC)cc1`, the inhibition at 50 µM in the series with RAW264.7 [1] worked out at 17%. The inhibition at 20 µM in the series on RAW264.7 [2] came to 14%.
On the same counts, the results for `CCNC(=S)Nc1ccc(Cl)cc1` are 11% and less than 10%.
Take `CCN/C(=N/c1ccc(OCCn2c3ccccc3c3ccccc32)cc1)SCc1ccc(F)cc1`: the inhibition at 50 µM in the series on RAW264.7 [1] amounted to 40%. Besides, the inhibition at 20 µM in the series on RAW264.7 [2] turned out to be 36%.
Turning to `CCN/C(=N/c1ccc(-c2ccccc2)cc1)SC(C)C`, in the series on RAW264.7 [3], the Activity entry is given as “Non-toxic”. Also, the “iNOS protein expression inhibition” value with RAW264.7 [7] is “Active”. Further, the inhibition at 50 µM in the series with RAW264.7 [1] is 96%. Further, in the series with RAW264.7 [2], the inhibition at 20 µM stood at 85%. Also, the inhibition at 5 µM in the series on RAW264.7 [11] was 13%. The IC50 in the series with RAW264.7 [10] turned out to be 11.2 µM. In addition, the result in the series on RAW264.7 [5] was Active.
`CCN/C(=N/c1ccc(OCCn2c3ccccc3c3ccccc32)cc1)SCc1ccccc1`: the inhibition at 50 µM with RAW264.7 [1] is 33%. Also, the inhibition at 20 µM with RAW264.7 [2] stood at 31%.
For `CCCc1ccc(/N=C(/NCC)SC(C)C)cc1` the same measures were 71% and less than 10%.
On the same counts, the results for `CCN/C(=N/c1ccc(OCC)cc1)SC(C)C` are 22% and less than 10%.
Turning to `CCN/C(=N/c1ccc(C)cc1)SC(C)C`, the inhibition at 50 µM with RAW264.7 [1] is 14%. Also, the inhibition at 20 µM in the series with RAW264.7 [2] is less than 10%.
Regarding `CCN/C(=N/c1ccc(Cl)cc1)SC(C)C`, the inhibition at 50 µM in the series on RAW264.7 [1] was 62%. Further, the inhibition at 20 µM in the series with RAW264.7 [2] was less than 10%.
Turning to `CCN/C(=N/c1ccc(OCCn2c3ccccc3c3ccccc32)cc1)SCc1ccc(C(=O)O)cc1`, the Activity entry in the series with RAW264.7 [3] is listed as “Non-toxic”. Also, in series [12], the SC50 was found to be 14 µM. Also, in the series on RAW264.7 [7], the “iNOS protein expression inhibition” value was “Active”. Besides, in the series with RAW264.7 [1], the inhibition at 50 µM is 100%. In addition, the inhibition at 20 µM in the series on RAW264.7 [2] was determined as 90%. Further, the inhibition at 5 µM in the series on RAW264.7 [11] worked out at 39%. Also, the IC50 in the series with RAW264.7 [10] was 5.3 µM. Besides, in the series on RAW264.7 [5], the result was Active.
Take `CCS/C(N)=N\c1ccc(OCCn2c3ccccc3c3ccccc32)cc1`: in the series with RAW264.7 [1], the inhibition at 50 µM amounted to 64%. The inhibition at 20 µM in the series with RAW264.7 [2] worked out at 32%.
For `CCNC(=S)Nc1ccc(C)cc1` the same measures were 14% and less than 10%.
`CCNC(=S)Nc1ccc(-c2ccccc2)cc1`: in the series with RAW264.7 [1], the inhibition at 50 µM is 23%. Also, the inhibition at 20 µM in the series on RAW264.7 [2] is less than 10%.
On to `CC(C)S/C(N)=N\c1ccc(OCCn2c3ccccc3c3ccccc32)cc1`, for which the inhibition at 50 µM with RAW264.7 [1] is 30%. Moreover, the inhibition at 20 µM with RAW264.7 [2] is 22%.
